This note sets out measurements from ChEMBL document CHEMBL1156308 (J Med Chem, 2010).

A short description of data set [1]: Biodistribution in iv dosed monkey brain after 6 hrs. The note with it: rhesus monkey, read-out: Drug uptake. It is filed as ADME, organism-based, Macaca mulatta.
Data set [2] can be described thus: Biodistribution in baboon liver at 85 mg, iv after 90 mins. It is filed as ADME, organism-based. Particulars: papio hamadryas, read-out: Drug uptake.
Data set [3] in a line: Biodistribution in baboon lung at 85 mg, iv after 15 mins. It is filed as ADME, organism-based. Particulars: papio hamadryas, read-out: Drug uptake.
The nature of data set [4]: Biodistribution in baboon heart at 85 mg, iv after 90 mins. It is filed as ADME, organism-based. The note with it: papio hamadryas, read-out: Drug uptake.
Data set [5] in a line: Biodistribution in baboon plasma at 85 mg, iv after 15 mins. The data set is classed as ADME, organism-based. The note with it: papio hamadryas, read-out: Drug uptake. The method in brief: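 Anesthetised baboons (ketamine 10 mg/kg i.m.; oxygen, nitrous oxide and isoflurane 1–4% during scanning) got a micro dose of [11C]-labelled drug i.v. via a radial arm vein; arterial blood was sampled serially over 90 min. Plasma %ID/cc was converted to µg/ml from the listed dose over a 17 kg baboon, assuming the signal is intact drug.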

Data set [6] can be described thus: Biodistribution in baboon kidney cortex at 85 mg, iv after 30 mins. Particulars: papio hamadryas, read-out: Drug uptake. It is filed as ADME, organism-based.
A short description of data set [7]: Biodistribution in baboon whole brain at 85 mg, iv after 90 mins. The note with it: papio hamadryas, read-out: Drug uptake. It is filed as ADME, organism-based. An outline of the steps:
(§1)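 Brain PET ran 90 min after i.v. [11C]-labelled drug in anaesthetised baboons. Whole-brain regions of interest gave time-activity curves in %ID/cc. µg/ml values were estimated from baboon weight (17 kg) and the recommended human daily dose per kg, assuming signal comes from intact drug.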

Data set [8] is described as follows: Biodistribution in baboon kidney cortex at 85 mg, iv after 90 mins. The note with it: papio hamadryas, read-out: Drug uptake. The data set is classed as ADME, organism-based.
A short description of data set [9]: Biodistribution in baboon heart at 85 mg, iv after 30 mins. It is filed as ADME, organism-based. The note with it: papio hamadryas, read-out: Drug uptake.
A short description of data set [10]: Biodistribution in baboon kidney cortex at 85 mg, iv after 60 mins. The data set is classed as ADME, organism-based. The note with it: papio hamadryas, read-out: Drug uptake.
Data set [11] is described as follows: Biodistribution in baboon lung at 85 mg, iv after 60 mins. It is filed as ADME, organism-based. The note with it: papio hamadryas, read-out: Drug uptake.
Data set [12] is described as follows: Biodistribution in baboon plasma at 85 mg, iv after 90 mins. The data set is classed as ADME, organism-based. Particulars: papio hamadryas, read-out: Drug uptake. The method in brief:
(§2)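 Anaesthetised baboons received [11C]-labelled drug i.v. (radial arm vein) by PET protocol. Arterial blood was drawn from a popliteal catheter every 5 s for 2 min, then at 2–90 min. Plasma activity is given as %ID/cc. µg/ml values were estimated from the human daily dose per kg scaled to a 17 kg baboon, assuming signal comes from intact drug.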

The nature of data set [13]: Biodistribution in baboon heart at 85 mg, iv after 60 mins. Particulars: papio hamadryas, read-out: Drug uptake. The data set is classed as ADME, organism-based.
Data set [14] is described as follows: Biodistribution in baboon kidney medulla at 85 mg, iv after 15 mins. The data set is classed as ADME, organism-based. The note with it: papio hamadryas, read-out: Drug uptake. An outline of the steps: (§3)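 The [11C]-labeled drug was given as an i.v. micro dose via a radial arm vein to anesthetized baboons (ketamine 10 mg/kg i.m.; O2/N2O/isoflurane 1–4%), then torso PET. Organ TACs came from manually drawn ROIs and are reported as %ID/cc. µg/ml was estimated assuming a 5 mg/kg dose, a 17 kg baboon, and that the positron signal is intact drug.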

The nature of data set [15]: Biodistribution in baboon lung at 85 mg, iv after 90 mins. The data set is classed as ADME, organism-based. The note with it: papio hamadryas, read-out: Drug uptake.
Data set [16] is described as follows: Biodistribution in baboon heart at 85 mg, iv after 15 mins. It is filed as ADME, organism-based. The note with it: papio hamadryas, read-out: Drug uptake.
Data set [17] in a line: Biodistribution in baboon kidney medulla at 85 mg, iv after 30 mins. It is filed as ADME, organism-based. Particulars: papio hamadryas, read-out: Drug uptake. The method in brief:
as §3

Data set [18] in a line: Biodistribution in baboon kidney medulla at 85 mg, iv after 60 mins. It is filed as ADME, organism-based. The note with it: papio hamadryas, read-out: Drug uptake. The method in brief:
as §3

The nature of data set [19]: Biodistribution in baboon whole brain at 85 mg, iv after 60 mins. The data set is classed as ADME, organism-based. Particulars: papio hamadryas, read-out: Drug uptake. The method in brief: as §1
Data set [20] is described as follows: Biodistribution in baboon plasma at 85 mg, iv after 60 mins. It is filed as ADME, organism-based. The note with it: papio hamadryas, read-out: Drug uptake. An outline of the steps:
as §2

Data set [21] can be described thus: Biodistribution in baboon liver at 85 mg, iv after 30 mins. The note with it: papio hamadryas, read-out: Drug uptake. The data set is classed as ADME, organism-based.
A short description of data set [22]: Biodistribution in baboon whole brain at 85 mg, iv after 30 mins. It is filed as ADME, organism-based. Particulars: papio hamadryas, read-out: Drug uptake. The method in brief:
as §1

The nature of data set [23]: Biodistribution in baboon liver at 85 mg, iv after 60 mins. The data set is classed as ADME, organism-based. Particulars: papio hamadryas, read-out: Drug uptake.
A short description of data set [24]: Biodistribution in baboon kidney medulla at 85 mg, iv after 90 mins. The data set is classed as ADME, organism-based. Particulars: papio hamadryas, read-out: Drug uptake. An outline of the steps: as §3
Data set [25] in a line: Biodistribution in baboon liver at 85 mg, iv after 15 mins. The note with it: papio hamadryas, read-out: Drug uptake. It is filed as ADME, organism-based.
Data set [26] is described as follows: Biodistribution in baboon kidney cortex at 85 mg, iv after 15 mins. The note with it: papio hamadryas, read-out: Drug uptake. It is filed as ADME, organism-based.
Data set [27] in a line: Biodistribution in baboon lung at 85 mg, iv after 30 mins. The data set is classed as ADME, organism-based. Particulars: papio hamadryas, read-out: Drug uptake.
Data set [28] can be described thus: Biodistribution in baboon plasma at 85 mg, iv after 30 mins. It is filed as ADME, organism-based. The note with it: papio hamadryas, read-out: Drug uptake. An outline of the steps:
as §2

The nature of data set [29]: Biodistribution in mouse whole brain at 10 mg/kg, sc after 60 mins. Also on record: dose 10 mg/kg, route subcutaneous. Particulars: read-out: Drug uptake. It is filed as ADME, organism-based.
Data set [30] in a line: Biodistribution in mouse whole brain at 10 mg/kg, sc after 30 mins. Also on record: dose 10 mg/kg, route subcutaneous. Particulars: read-out: Drug uptake. It is filed as ADME, organism-based.

Regarding `CO[C@H]1/C=C/O[C@@]2(C)Oc3c(C)c(O)c4cc(c(/C=N/N5CCN([14CH3])CC5)c(O)c4c3C2=O)NC(=O)/C(C)=C\C=C\C(C)[C@H](O)[C@@H](C)[C@@H](O)[C@@H](C)[C@H](OC(C)=O)[C@@H]1C` (stereo not given in full), the concentration at 6 h in [1] was determined as 870 ng/g.
Turning to `NN[11C](=O)c1ccncc1`, the concentration at 1.5 h in data set [2] is 6910 ng/mL; in data set [4] it was 4150 ng/mL; in data set [7], 1750 ng/mL; in data set [8], 8540 ng/mL; in data set [12], 1620 ng/mL; in [15], 4190 ng/mL. In addition, the concentration at 1.5 h in data set [24] came to 14700 ng/mL. In addition, the concentration at 0.25 h was found to be 7720 ng/mL in data set [3]; 3760 ng/mL in data set [5]; 18900 ng/mL in data set [14]; 8720 ng/mL in data set [16]; 12500 ng/mL in data set [25]; 15100 ng/mL in data set [26]. The concentration at 0.5 h in [6] stood at 9260 ng/mL; in data set [9], 6130 ng/mL; in [17] it was 15400 ng/mL; in [21] it was 9710 ng/mL; in [22], 2540 ng/mL; in data set [27] it was 6090 ng/mL. Further, the concentration at 0.5 h in data set [28] was 2960 ng/mL. The concentration at 1 h stood at 7720 ng/mL in [10]; 4420 ng/mL in [11]; 3740 ng/mL in [13]; 16400 ng/mL in [18]; 2110 ng/mL in data set [19]; 2050 ng/mL in data set [20]. Also, the concentration at 1 h in [23] is 7640 ng/mL.
Take `NN[14C](=O)c1ccncc1`: the concentration at 1 h in data set [29] is 3200 ng/g. The concentration at 0.5 h in data set [30] worked out at 4400 ng/g.
